Publication PMC7302971 (Bioorganic chemistry, 2020)

What was measured:
CEM leukemia cells = assay: Differential Nuclear Staining; type: cell-based, human; conditions: 48 h
Outline: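 Cells were seeded at 10,000/well and exposed to test compound for 48 h at 1% (v/v) final DMSO. The first screen used a single concentration with controls in quadruplicate. Dose-response used 0.5–100 μM in triplicate. Controls: DMSO vehicle, hydrogen peroxide (positive), untreated (negative). Hoechst 33342 plus PI were added 2 h before automated imaging, and colocalised signal was scored as dead. […] Two-tailed t-test versus DMSO.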

HDAC1 = HDAC1 (Homo sapiens, UniProt Q13547); assay: HDAC enzyme activity assay; type: biochemical
HDAC1, sequence (Q13547 whole entry): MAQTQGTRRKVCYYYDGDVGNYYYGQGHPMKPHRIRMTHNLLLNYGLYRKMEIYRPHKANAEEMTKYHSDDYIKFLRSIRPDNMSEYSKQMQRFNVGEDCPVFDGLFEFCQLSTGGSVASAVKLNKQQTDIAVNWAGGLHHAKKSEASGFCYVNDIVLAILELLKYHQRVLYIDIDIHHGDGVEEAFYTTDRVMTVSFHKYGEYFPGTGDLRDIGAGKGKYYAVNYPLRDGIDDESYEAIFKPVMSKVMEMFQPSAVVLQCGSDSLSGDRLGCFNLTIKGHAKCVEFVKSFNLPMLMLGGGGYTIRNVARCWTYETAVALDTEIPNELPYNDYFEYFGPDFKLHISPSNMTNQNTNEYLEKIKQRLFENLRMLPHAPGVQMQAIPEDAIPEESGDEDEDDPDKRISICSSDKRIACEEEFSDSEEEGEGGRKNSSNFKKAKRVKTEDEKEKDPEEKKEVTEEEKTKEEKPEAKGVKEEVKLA
Outline: (§1)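 Commercial enzyme was preincubated with serial inhibitor dilutions for 60 min at 30 °C in 25 mM Tris-HCl pH 8.0, 75 mM KCl and 0.001% Pluronic F-127. Reaction was started with 50 μM Boc-Lys(acetyl)-AMC, run 60 min at 30 °C, and stopped with 4.17 μM SAHA. Trypsin (0.4 mg/ml) released AMC, read at Ex 350/Em 450 nm. IC50 came from a four-parameter logistic fit.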

HDAC2 = HDAC2 (Homo sapiens, UniProt Q92769); assay: HDAC enzyme activity assay; type: biochemical
HDAC2, sequence (Q92769 whole entry): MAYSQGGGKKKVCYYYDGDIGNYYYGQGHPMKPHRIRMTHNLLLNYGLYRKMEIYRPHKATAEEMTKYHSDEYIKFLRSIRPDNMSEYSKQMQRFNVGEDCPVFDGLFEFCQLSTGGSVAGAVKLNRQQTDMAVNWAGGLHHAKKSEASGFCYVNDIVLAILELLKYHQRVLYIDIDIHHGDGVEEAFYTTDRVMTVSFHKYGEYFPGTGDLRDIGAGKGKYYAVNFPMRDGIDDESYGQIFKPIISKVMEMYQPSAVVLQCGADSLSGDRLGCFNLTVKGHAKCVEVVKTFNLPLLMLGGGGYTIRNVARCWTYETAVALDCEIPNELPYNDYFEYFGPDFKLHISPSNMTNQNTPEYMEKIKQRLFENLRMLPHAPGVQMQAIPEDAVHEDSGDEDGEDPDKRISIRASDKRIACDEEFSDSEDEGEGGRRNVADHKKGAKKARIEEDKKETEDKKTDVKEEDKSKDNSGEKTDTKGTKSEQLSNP
Outline: as §1

HDAC5 = HDAC5 (Homo sapiens, UniProt Q9UQL6); assay: HDAC enzyme activity assay; type: biochemical
HDAC5, sequence (Q9UQL6 whole entry): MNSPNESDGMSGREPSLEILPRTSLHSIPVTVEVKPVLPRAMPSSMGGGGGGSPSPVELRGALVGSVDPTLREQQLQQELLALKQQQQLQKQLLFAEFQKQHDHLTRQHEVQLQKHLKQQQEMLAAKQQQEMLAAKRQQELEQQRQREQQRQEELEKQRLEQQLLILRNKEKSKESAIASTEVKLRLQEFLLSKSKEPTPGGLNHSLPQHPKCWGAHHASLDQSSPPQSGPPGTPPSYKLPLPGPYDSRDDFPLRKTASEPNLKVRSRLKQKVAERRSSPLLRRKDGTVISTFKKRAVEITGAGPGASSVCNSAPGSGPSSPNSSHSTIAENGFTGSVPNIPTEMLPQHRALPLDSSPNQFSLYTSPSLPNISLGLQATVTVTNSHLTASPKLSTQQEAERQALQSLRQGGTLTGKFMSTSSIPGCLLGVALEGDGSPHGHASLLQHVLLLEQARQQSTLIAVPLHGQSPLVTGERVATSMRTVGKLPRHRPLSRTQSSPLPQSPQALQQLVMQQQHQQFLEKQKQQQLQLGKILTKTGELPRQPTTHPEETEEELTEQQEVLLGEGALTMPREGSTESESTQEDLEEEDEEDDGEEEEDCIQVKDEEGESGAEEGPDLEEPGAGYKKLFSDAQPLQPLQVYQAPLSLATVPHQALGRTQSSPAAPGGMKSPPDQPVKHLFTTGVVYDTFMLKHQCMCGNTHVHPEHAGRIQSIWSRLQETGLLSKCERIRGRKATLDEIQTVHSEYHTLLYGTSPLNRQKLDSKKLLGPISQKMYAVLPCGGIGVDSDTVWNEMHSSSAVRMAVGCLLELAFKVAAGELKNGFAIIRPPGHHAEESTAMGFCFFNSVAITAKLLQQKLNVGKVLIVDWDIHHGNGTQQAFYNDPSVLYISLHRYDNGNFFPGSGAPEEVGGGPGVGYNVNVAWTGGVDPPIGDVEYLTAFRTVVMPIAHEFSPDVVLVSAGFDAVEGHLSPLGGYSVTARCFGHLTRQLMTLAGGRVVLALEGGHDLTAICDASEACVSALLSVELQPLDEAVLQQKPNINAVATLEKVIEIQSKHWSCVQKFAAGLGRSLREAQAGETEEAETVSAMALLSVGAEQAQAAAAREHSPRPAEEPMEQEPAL
Outline: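 Commercial HDAC5 was preincubated with serial inhibitor dilutions for 60 min at 30 °C in Tris-HCl pH 8.0 buffer. Reaction used 20 μM Boc-Lys(trifluoroacetyl)-AMC for 60 min at 30 °C and was stopped with 1.7 μM SATFMK. Trypsin development followed, then AMC fluorescence at 350/450 nm. IC50 came from a four-parameter logistic fit.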

HDAC6 = target: T1, HDAC6 (Homo sapiens, UniProt Q9UBN7); assay: HDAC enzyme activity assay; type: biochemical
T1 sequence (Q9UBN7 1-1215): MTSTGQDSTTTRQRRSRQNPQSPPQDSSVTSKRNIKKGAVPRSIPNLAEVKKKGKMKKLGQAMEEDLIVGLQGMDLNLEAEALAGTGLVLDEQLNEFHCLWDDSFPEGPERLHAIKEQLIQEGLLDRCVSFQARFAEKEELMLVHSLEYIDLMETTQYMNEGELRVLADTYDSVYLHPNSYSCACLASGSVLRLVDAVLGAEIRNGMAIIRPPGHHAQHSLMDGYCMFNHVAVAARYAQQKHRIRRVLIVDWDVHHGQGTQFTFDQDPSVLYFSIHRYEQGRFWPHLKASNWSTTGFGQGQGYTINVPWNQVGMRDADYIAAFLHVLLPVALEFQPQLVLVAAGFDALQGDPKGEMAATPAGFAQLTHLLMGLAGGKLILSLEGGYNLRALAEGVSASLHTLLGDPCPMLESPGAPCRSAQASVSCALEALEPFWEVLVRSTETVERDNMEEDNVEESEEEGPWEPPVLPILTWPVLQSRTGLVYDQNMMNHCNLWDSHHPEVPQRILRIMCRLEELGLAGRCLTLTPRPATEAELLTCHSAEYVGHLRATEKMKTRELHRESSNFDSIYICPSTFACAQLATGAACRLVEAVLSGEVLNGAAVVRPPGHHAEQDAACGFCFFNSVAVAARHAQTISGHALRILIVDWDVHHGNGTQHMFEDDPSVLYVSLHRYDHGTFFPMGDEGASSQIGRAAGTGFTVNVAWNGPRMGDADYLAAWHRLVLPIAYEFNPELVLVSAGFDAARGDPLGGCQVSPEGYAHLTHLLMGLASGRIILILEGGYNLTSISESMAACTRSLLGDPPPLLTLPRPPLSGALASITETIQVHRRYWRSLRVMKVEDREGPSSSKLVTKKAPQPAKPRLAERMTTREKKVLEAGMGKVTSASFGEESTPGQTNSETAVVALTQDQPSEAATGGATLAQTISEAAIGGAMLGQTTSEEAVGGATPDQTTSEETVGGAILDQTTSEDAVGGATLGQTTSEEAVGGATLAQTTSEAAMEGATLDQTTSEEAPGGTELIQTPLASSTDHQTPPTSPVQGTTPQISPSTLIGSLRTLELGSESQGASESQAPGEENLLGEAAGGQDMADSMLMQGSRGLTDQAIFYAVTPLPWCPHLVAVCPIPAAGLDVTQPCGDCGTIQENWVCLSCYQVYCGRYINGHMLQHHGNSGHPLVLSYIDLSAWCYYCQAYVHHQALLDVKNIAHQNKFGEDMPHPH
Outline: as §1

[1] = DNS assay on normal human fibroblast; type: cell-based; conditions: HS27 normal fibroblasts
Outline: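 HS27 fibroblasts were tested by DNS imaging after exposure to test compound. Hoechst 33342, which stains all nuclei, and PI, which enters only membrane-compromised cells, were added before imaging.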

[2] = MTT cell viability assay, normal WBCs; type: cell-based; conditions: human
Outline: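 Human WBCs were isolated from diluted blood on HiSep density medium (400 × g, 30 min, room temperature). Mononuclear cells were PBS-washed, RBC-lysed for 5 min, washed again and kept in RPMI 1640 at 37 °C in 5% CO2. Cells were seeded at about 5×10³ per well and exposed to test compound at 2.5–100 μM for 48 h.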

GLUT5 = assay: GLUT transport inhibition assay in hxt0 yeast cells; type: cell-based, human; conditions: 50 μM compound, 10 mM C14-fructose
Outline: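 Human GLUT4 was expressed in VW4000fgy1erg4 yeast (1% maltose, then 0.2% glucose, SC-uracil). GLUT5 was expressed in VW4000 (YEP with 2% maltose and G418, then 2% fructose). PBS-washed cells were exposed to 50 μM test compound. Uptake of 14C-glucose (5 mM, GLUT4) or 14C-fructose (10 mM, GLUT5) ran 10 min, followed by quench, filtration and scintillation counting. Activity was relative to 1% DMSO and to saturating phloretin (GLUT4) or MSNBA (GLUT5). Triplicates.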

SMILES | cell death at 100 μM (CEM leukemia cells; CEM, DNS assay, 100 μM) [% cell death at 100 μM] | IC50 (HDAC1) [µM] | IC50 (HDAC2) [µM] | IC50 (HDAC5) [µM] | IC50 (HDAC6) [µM] | CC50 (CEM leukemia cells; Homo sapiens) [µM] | CC50 [1] [µM] | CC50 at 48 h [2] [µM] | relative transport activity of GLUT5 (GLUT5)
Cc1c(NC(=O)CN2C(=O)SC(=Cc3ccccn3)C2=O)c(=O)n(-c2ccccc2)n1C [Compound P10, N-(1,5-dimethyl-3-oxo-2-phenyl-2,3-dihydro-1H-pyrazol-4-yl)-2-(2,4-dioxo-5-(pyridin-2-ylmethylene)thiazolidin-3-yl)acetamide] | 2.39 | > 50 | 45 | 43 | 26 |  |  |  | 
O=C(CN1C(=O)SC(=Cc2ccccn2)C1=O)Nc1nc2ccccc2s1 [Compound P19, N-(benzo[d]thiazol-2-yl)-2-(2,4-dioxo-5-(pyridin-2-ylmethylene)thiazolidin-3-yl)acetamide] |  | > 50 | 41 | > 50 | 17 | 79.9 ± 3.74 | 105 | 104 | ineffective
